Data as given in PMC12257578 (Drug Development Research, 2025).
Read-outs that look alike come from different tables or passages of the source. Each block holds one compound with its values, some of them ahead of it.

How the values were obtained:
[1] = tested on: Leishmania donovani strain 9515 intramacrophage amastigotes; assay: Intramacrophage antileishmanial assay; format: cell-based
[2] = tested on: Leishmania donovani strain 9515 promastigotes; assay: Antipromastigote resazurin assay, L. donovani; format: cell-based; details: read-out: Antipromastigote activity IC50
How it was run: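 L. donovani strain 9515 (MHOM/IN/95/9515) promastigotes were kept at 26°C in supplemented M199 with 10% FBS, pH 7.3–7.4. Log-phase cells were seeded at 1.25 × 10^6 cells/mL with seven two-fold dilutions of test compound. […] After 48 h at 26°C, 0.01% resazurin in PBS was added for 24 h in the dark. IC50 came from absorbance.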

[3] = Animal cytotoxicity, CCK-8 assay in MDBK cells; format: cell-based, bovine; details: bovine
How it was run: (§1)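 MDBK bovine kidney cells at 10 000 cells/mL were exposed to two-fold serial dilutions of test compound for 72 h at 37°C, 5% CO2, humidified. CCK-8 reagent was then added, followed by a further 4 h incubation. Absorbance was read and CC50 derived, reported as mean ± SD of three biological replicates.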

[4] = tested on: L. major strain NIH S intramacrophage amastigotes; assay: Intramacrophage antileishmanial assay; format: cell-based; details: Leishmania major
[5] = tested on: T. equiperdum strain IVM‐t1; assay: Antitrypanosomal Cell-TiterGlo assay, T. equiperdum; format: cell-based, Trypanosoma equiperdum; details: read-out: Antitrypomastigote activity IC50 ± SD
[6] = tested on: L. major strain NIH S promastigotes; assay: Antipromastigote resazurin assay, L. major; format: cell-based; details: Leishmania major, read-out: Antipromastigote activity IC50
[7] = tested on: Trypanosoma brucei brucei GUTat3.1; assay: Antitrypanosomal Cell-TiterGlo assay, T.b. brucei; format: cell-based; details: read-out: Antitrypomastigote activity IC50 ± SD
How it was run: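 Blood-stage T. b. brucei GUTat3.1 at 2500 cells/mL was first screened at 0.25 and 25 µg/mL. […] Plates ran 72 h, then CellTiter-Glo was added, shaken 2 min and held 10 min at room temperature for lysis. IC50 came from bioluminescence, mean ± SD of three biological replicates.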

[8] = tested on: human colorectal adenocarcinoma (CaCO2) cells; details: ref Tshiluka et al. [2023]; Tshiluka et al. [2025]; cited from earlier work
[9] = tested on: T. congolense strain IL3000; assay: Antitrypanosomal Cell-TiterGlo assay, T. congolense; format: cell-based, Trypanosoma congolense; details: read-out: Antitrypomastigote activity IC50 ± SD
[10] = tested on: Madin‐Darby bovine kidney (MDBK) cell line; assay: Animal cytotoxicity, CCK-8 assay in MDBK cells; format: cell-based; details: read-out: Cytotoxicity CC50 ± SD MDBK, 72 h
How it was run: as §1

[11] = tested on: T. brucei gambiense strain IL1922; assay: Antitrypanosomal Cell-TiterGlo assay, T.b. gambiense; format: cell-based, Trypanosoma brucei gambiense; details: read-out: Antitrypomastigote activity IC50 ± SD; Tbg IL1922, 72 h
[12] = General cytotoxicity, resazurin assay in Vero cells; format: cell-based; details: African green monkey
How it was run: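 Vero cells at 60,000 cells/mL were pre-incubated 24 h, then treated with a two-fold dilution series starting from 100 μM test compound for 72 h. […] Emetine served as control.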

[13] = 24 h, read-out: Static anti‐amastigote activity IC50
[14] = 72 h, read-out: Cidal anti‐amastigote activity IC50

Structure (SMILES): C[C@@H]1[C@H](O)[C@@H](C)/C=C/C=C/C=C/C=C/C=C/C=C/C=C/[C@H](O[C@@H]2O[C@H](C)[C@@H](O)[C@H](N)[C@@H]2O)C[C@@H]2O[C@](O)(C[C@@H](O)C[C@@H](O)[C@H](O)CC[C@@H](O)C[C@@H](O)CC(=O)O[C@H]1C)C[C@H](O)[C@H]2C(=O)O [AMB, Amphotericin B]
- IC50 [1, 13]: 50 nM
- IC50 [2]: 20 ± 9 nM

Structure (SMILES): CCC[C@H](NC(=O)CN1C(=O)SC(=Cc2ccc3c(c2)OCO3)C1=O)C(=O)OCC [Compound 8, Ethyl {2-[5-(benzo[d] [1,3]dioxol-5-ylmethylene)-2,4-dioxothiazolidin-3-yl]acetyl}norvalinate]
- IC50 [1, 13]: > 10000 nM
- IC50 [1, 14]: > 10000 nM
- CC50 at 72 h [3]: 97100 ± 9300 nM
- IC50 [2]: 85860 ± 390 nM
- IC50 [4, 13]: > 10000 nM
- IC50 [4, 14]: > 10000 nM
- IC50 ([5]; Trypanosoma equiperdum, 72 h): > 58000 nM
- IC50 [6]: > 100000 nM
- IC50 ([7]; Trypanosoma brucei, 72 h): > 58000 nM
- Toxicity on CaCO2 (Caco‐2) cells in words [8]: reduced cell viability
- IC50 ([9]; Trypanosoma congolense, 72 h): > 58000 nM

Structure (SMILES): CC[C@H]1CN2CCc3cc(OC)c(OC)cc3[C@@H]2C[C@@H]1C[C@H]1NCCc2cc(OC)c(OC)cc21 [Em, Emetine]
- CC50 at 72 h [12]: 80 ± 9 nM

Continued, in another order:

- IC50 ([7]; Tbb GuTat3.1, 72 h): 68 nM
Structure (SMILES): N=C(N)c1ccc(N=NNc2ccc(C(=N)N)cc2)cc1 [Diminazene aceturate, diminazene aceturate]
- CC50 [10]: > 355000 nM
- IC50 ([5]; Teq IVM‐t1, 72 h): 22 ± 2 nM
- IC50 [11]: 11 nM
- IC50 ([9]; Tc IL3000, 72 h): 90 nM

- IC50 ([7]; Trypanosoma brucei, 72 h): 70 ± 20 nM
Structure (SMILES): Cc1ccc(C(=O)Nc2ccc(S(=O)(=O)O)c3cc(S(=O)(=O)O)cc(S(=O)(=O)O)c23)cc1NC(=O)c1cccc(NC(=O)Nc2cccc(C(=O)Nc3cc(C(=O)Nc4ccc(S(=O)(=O)O)c5cc(S(=O)(=O)O)cc(S(=O)(=O)O)c45)ccc3C)c2)c1 [Suramin, suramin]
- CC50 at 72 h [3]: > 70000 nM
